From ChEMBL document CHEMBL5338714, “Design, synthesis and biological evaluation of biphenyl-benzamides as potent FtsZ inhibitors” (Eur J Med Chem, 2022) come the findings set out here.

Data set [1] is described as follows: Metabolic stability in human liver microsomes assessed as compound remaining preincubated for 5 mins followed by NADPH addition measured immediately by LC/MS analysis. The format is ADME, Microsome. The conditions noted are these: read-out: Stability. An outline of the steps: (§1)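 Liver microsomes (final protein 0.75 mg/mL) with compound in 100 mM phosphate buffer pH 7.4, preincubated 5 min at 37 °C. Reaction started with NADPH regeneration system, stopped at 5, 15, 30 and 45 min with acetonitrile containing internal standard. Percent remaining measured by LC/MS, with ketanserin as reference; variation given as RSD of area ratio.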

Data set [2] concerns Staphylococcus aureus. In words: Antibacterial activity against ampicillin/kanamycin-resistant Staphylococcus aureus 6917 assessed as bacterial growth inhibition incubated for 18 hrs by CLSI based broth microdilution method. The format is functional. An outline of the steps: (§2)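 Broth microdilution to CLSI guidelines. Log-phase bacteria grown in Mueller Hinton broth, diluted, then exposed to 2-fold serial dilutions of compound (128 to 0.25 µg/mL or 2 to 0.004 µg/mL). Incubated aerobically 18 h at 37 °C. Growth read as OD600. MIC = lowest concentration giving ≥90% growth inhibition. Three independent assays.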
(Dilution methods test growth across graded concentrations, often in twofold steps.)

Data set [3] can be described thus: Metabolic stability in mouse liver microsomes assessed as compound remaining preincubated for 5 mins followed by NADPH addition measured immediately by LC/MS analysis. The format is ADME, Microsome. Conditions: read-out: Stability. In general terms: Liver microsomes are vesicles of endoplasmic reticulum, rich in cytochrome P450 enzymes.
Data set [4] in a line: Metabolic stability in rat liver microsomes assessed as compound remaining preincubated for 5 mins followed by NADPH addition measured after 45 mins by LC/MS analysis. The format is ADME, Microsome. Conditions: time 50 min, read-out: Stability. An outline of the steps:
as §1

Data set [5] in a line: AUC (0 to t) in ICR mouse at 5 mg/kg, po measured for 0.25 to 24 hrs by LC-MS/MS analysis. The format is ADME, organism-based. Set-up: time lower 0.25 hrs, dose 5 mg/kg, time upper 24 hrs, route po. The conditions noted are these: in vivo. The procedure, abridged: (§3)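 Male ICR mice dosed orally with a solution of 5% DMSO, 4% ethanol, 5% Cremophor EL and 86% water. Blood collected at 15, 30 min, 1, 2, 4, 6, 8 and 24 h; plasma stored at -20 °C. Plasma levels measured by LC-MS/MS; parameters by non-compartmental analysis, with bioavailability relative to the 1 mg/kg iv dose.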

Data set [6] in a line: Half life in ICR mouse at 5 mg/kg, po measured for 0.25 to 24 hrs by LC-MS/MS analysis. The format is ADME, organism-based. Conditions: in vivo, time 0.25-24 hrs. The procedure, abridged: as §3
Data set [7] has as its system Staphylococcus aureus. Nature of the data set: Antibacterial activity against Staphylococcus aureus ATCC25923 assessed as reduction in bacterial count at 4 times MIC measured for 3 hrs by time kill curve assay. The format is functional, organism-based. An outline of the steps:
(§4)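 Time-kill: log-phase cultures diluted to about 10^6 CFU/mL in MHB with compound at 1×, 2×, 4× or 8× MIC (vancomycin at 2× MIC), shaken at 37 °C. Samples taken at 3, 6, 12 and 24 h, serially diluted and plated on LB agar. Colonies counted after 24 h at 37 °C; detection limit 10^3 CFU/mL.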

Data set [8] can be described thus: Metabolic stability in rat liver microsomes assessed as intrinsic clearance preincubated for 5 mins followed by NADPH addition measured upto 45 mins by LC/MS analysis. The conditions noted are these: time < 50 min, read-out: CLH. The format is ADME, Microsome. The procedure, abridged: (§5)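 Liver microsomes at 0.75 mg/mL final protein, with test article and NADPH regeneration system (6 mM) in 100 mM phosphate buffer, pH 7.4. Preincubated 5 min at 37 °C, then started with NADPH. Quenched with acetonitrile containing internal standard at 5, 15, 30 and 45 min, centrifuged, and percent remaining measured by LC/MS. Ketanserin served as reference.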

Data set [9] deals with Staphylococcus aureus. In words: Antibacterial activity against ampicillin-resistant Staphylococcus aureus 669 assessed as bacterial growth inhibition incubated for 18 hrs by CLSI based broth microdilution method. The format is functional. The procedure, abridged:
as §2

Data set [10] relates to Bacillus subtilis. In words: Selectivity ratio of MBC for Bacillus subtilis ATCC9372 to MIC for Bacillus subtilis ATCC9372. The format is functional. An outline of the steps: (§6)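 After 24 h of broth microdilution, 5 µL from clear wells plated on LB agar and incubated aerobically for 24 h at 37 °C. MBC is the lowest concentration with no colonies. Ratio is MBC over MIC, with ≤4 taken as bactericidal and >4 as bacteriostatic.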

The nature of data set [11]: Metabolic stability in human liver microsomes assessed as compound remaining preincubated for 5 mins followed by NADPH addition measured after 5 mins by LC/MS analysis. The format is ADME, Microsome. The conditions noted are these: time 10 min, read-out: Stability. An outline of the steps:
as §1

The nature of data set [12]: Metabolic stability in mouse liver microsomes assessed as compound remaining preincubated for 5 mins followed by NADPH addition measured after 5 mins by LC/MS analysis. The format is ADME, Microsome. Conditions: time 10 min, read-out: Stability. An outline of the steps: as §1
Data set [13] in a line: Selectivity index, ratio of CC50 for African green monkey Vero cells to MIC for Bacillus subtilis ATCC9372. The format is toxicity, cell-based. Conditions: read-out: Selectivity Index. An outline of the steps:
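CC50 in Vero cells (72 h Alamar blue) divided by broth microdilution MIC against B. subtilis ATCC9372.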

The subject of data set [14] is Staphylococcus aureus. Nature of the data set: Bactericidal activity against Staphylococcus aureus ATCC25923 incubated for 24 hrs by broth microdilution method. The format is functional. The procedure, abridged: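 MBC from the broth microdilution plates (MHB, 2-fold dilutions). After 24 h, 5 µL aliquots from clear wells were plated on LB agar and incubated aerobically 24 h at 37 °C, then colonies counted. MBC = lowest concentration with no colonies.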

The test system of data set [15] is Staphylococcus aureus. Nature of the data set: Antibacterial activity against methicillin-resistant Staphylococcus aureus shhsE1 assessed as bacterial growth inhibition incubated for 18 hrs by CLSI based broth microdilution method. The format is functional. An outline of the steps: as §2
Data set [16] in a line: Metabolic stability in mouse liver microsomes assessed as compound remaining preincubated for 5 mins followed by NADPH addition measured after 45 mins by LC/MS analysis. The conditions noted are these: time 50 min, read-out: Stability. The format is ADME, Microsome. An outline of the steps:
as §1

Data set [17] is described as follows: Metabolic stability in mouse liver microsomes assessed as intrinsic clearance preincubated for 5 mins followed by NADPH addition measured upto 45 mins by LC/MS analysis. The format is ADME, Microsome. The conditions noted are these: time < 50 min, read-out: CLH. The procedure, abridged: as §5
Data set [18] is described as follows: Metabolic stability in rat liver microsomes assessed as compound remaining preincubated for 5 mins followed by NADPH addition measured after 15 mins by LC/MS analysis. The format is ADME, Microsome. Conditions: time 20 min, read-out: Stability. An outline of the steps: as §1
Data set [19] deals with Staphylococcus aureus. In words: Selectivity ratio of MBC for Staphylococcus aureus ATCC25923 to MIC for Staphylococcus aureus ATCC25923. The format is functional. The procedure, abridged:
as §6

Data set [20] has as its system Bacillus subtilis. In words: Antibacterial activity against Bacillus subtilis ATCC9372 assessed as reduction in bacterial count at 2 times MIC measured for 3 hrs by time kill curve assay. The format is functional, organism-based. The procedure, abridged:
as §4

Data set [21] can be described thus: Bioavailability in ICR mouse at 5 mg/kg, po measured for 0.25 to 24 hrs by LC-MS/MS analysis. The format is ADME, organism-based. The conditions noted are these: in vivo, time 0.25-24 hrs. An outline of the steps:
as §3

Data set [22] can be described thus: Half life in ICR mouse at 1 mg/kg, iv measured for 0.08 to 24 hrs by LC-MS/MS analysis. The format is ADME, organism-based. The conditions noted are these: in vivo, time 0.08-24 hrs. The procedure, abridged:
(§7)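 Male ICR mice, single intravenous dose formulated in 5% DMSO, 4% ethanol, 5% Cremophor EL, 86% water. Blood sampled at 5, 15, 30 min, 1, 2, 4, 8 and 24 h; plasma stored at -20 °C. Compound quantified by LC-MS/MS, with parameters from non-compartmental analysis.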

Data set [23] in a line: Cmax in ICR mouse at 1 mg/kg, iv measured for 0.08 to 24 hrs by LC-MS/MS analysis. Conditions: in vivo. On the set-up: time upper 24 hrs, dose 1 mg/kg, time lower 0.08 hrs, route iv. The format is ADME, organism-based. An outline of the steps: as §7
Data set [24] concerns Bacillus subtilis. In words: Induction of morphological changes in Bacillus subtilis ATCC9372 assessed as increase in cell length at MIC incubated for 3 hrs by microscopic analysis (reference value: 10 um). The format is functional.

The structures appear in SMILES notation. Values after ≈ are worked out from the molar mass of the structure shown. Active and inactive are the calls of the source.

In general, MIC refers to the lowest concentration found to suppress growth. As usually defined, the AUC(0-t) is exposure summed from dosing to a finite time, without extrapolation to infinity. The half-life is the time needed for the level to fall by half in the phase considered. As a reminder, the MBC is the lowest tested concentration that kills the bacteria rather than only halting them. A word on the bioavailability: it is the share of a dose that reaches the circulation, judged against a reference dose that is usually intravenous. The term Cmax denotes the highest concentration seen after dosing. Consider `Cc1cc(Cl)ccc1-c1cccc(COc2ccc(F)c(C(N)=O)c2F)c1`, for which the remaining at 0 min in data set [1] and in data set [3] was 100% in each case. For the same molecule, the figures for the MIC in the data set on Staphylococcus aureus [2], with Staphylococcus aureus [9] and in the data set on Staphylococcus aureus [15] were 0.125 µg/mL (≈ 0.322 µM), 0.06 µg/mL (≈ 0.155 µM) and 0.125 µg/mL (≈ 0.322 µM), respectively. Further, the remaining at 0.75 h in [4] was found to be 10%; in [16], 0.46%. In [5], this molecule returned an AUC(0-t) of 544 ng·h/mL. Moreover, the half-life in data set [6] is 2.26 h. The outcome in the data set with Staphylococcus aureus [7] and with Bacillus subtilis [20] was Active. Besides, the CLint scaled in [8] was 183 mL/min/kg; in data set [17] it was 1070 mL/min/kg. The Selectivity ratio in the data set on Bacillus subtilis [10] was found to be 4; with Staphylococcus aureus [19], 2. In addition, the remaining at 5 min turned out to be 97.1% in [11] and 53.1% in data set [12]. For the same molecule, the selectivity ratio in [13] was more than 645. This molecule yielded an MBC in the data set on Staphylococcus aureus [14] of 0.25 µg/mL (≈ 0.645 µM). Further, the remaining at 0.25 h in [18] came out at 39%. The bioavailability in data set [21] came to 61.2%. This molecule also registered a t1/2 in data set [22] of 0.28 h. This molecule yielded a Cmax in [23] of 480 ng/mL. In the data set with Bacillus subtilis [24], the Activity is on record as more than 60 um.
